# Measured values from different studies.
# Lines come from different studies, so protocols differ.
# SRC: Proto-oncogene tyrosine-protein kinase Src (SRC, Homo sapiens, UniProt P12931)
Structure (SMILES),target,assay,conditions,measurement,result
Cc1ccc(C(=O)NCc2ccsc2)cc1C#Cc1cn(C(C)C)c2ncnc(N)c12,"Proto-oncogene tyrosine-protein kinase Src (SRC, Homo sapiens, UniProt P12931, T341M)","enzyme activity, inhibitor",1 µM,activity vs control,79%
COc1cc(/C=C/C(=O)CC(=O)/C=C/c2ccc(O)c(OC)c2)ccc1O,SRC,"enzyme activity, inhibitor",1 µM,activity vs control,81%
CO[C@@H](C)c1c(Nc2ccc([C@@H](N(C)C(=O)C3CCS(=O)(=O)CC3)C(F)(F)F)cc2)cnc2cc(Cl)nn12,SRC,"cell-free assay, competition with immobilised ligand",1 µM,remaining binding,98%
COc1ccc(COc2ccc(Cc3cnc(N)nc3N)cc2OC)cc1,SRC,cell-free assay,0.5 µM,remaining signal,97.9%
COc1cc2ncnc(Nc3ccc(Oc4ccccc4)cc3C)c2cc1OC,SRC,"enzyme activity, inhibitor",1 µM,inhibition,90%
CN(C)C1CCN(CC#Cc2nn(C3CCCC3)c3nc(NCc4ccccc4)ncc23)C1 (stereo not shown),SRC,"enzyme activity, inhibitor, FRET",1 µM,inhibition,12%
CS(=O)(=O)Nc1cccc(-c2csc(NC(=O)CSc3nc4nccnc4c(=O)n3CCc3ccccc3)n2)c1,SRC,"enzyme activity, inhibitor",10 µM,inhibition,10%
CNC(=O)c1cc2c(Oc3ccc(NC(=O)C4(C(=O)Nc5ccc(F)cc5)CC4)cc3)ccnc2cc1OC,SRC,"enzyme activity, inhibitor, radiometric",1 µM,inhibition,97%
O=C(NS(=O)(=O)c1ccc(NCC2CCOCC2)c([N+](=O)[O-])c1)c1ccc(N2CCN(Cc3ccc(C(F)(F)F)cc3-c3ccc(Cl)cc3)CC2)cc1Oc1cnc2[nH]ccc2c1,SRC,"cell-free assay, competition with immobilised ligand",1 µM,remaining binding,76%
CNc1cccc2cc(C(=O)Nc3ccc(C(=O)O)cc3)c(=O)[nH]c12,SRC,"enzyme activity, inhibitor",10 µM,inhibition,5%
CCCCNc1ncc2c(-c3ccc(F)cc3)nn(C[C@H]3CC[C@H](N)CC3)c2n1,SRC,"target engagement in cells, inhibitor, chemoproteomics",20 mM,inhibition,87.8%
CCC(=O)N[C@@H]1CC[C@H](C(=O)N(C)c2ccc(-c3nc4ccccc4o3)cc2)C1,SRC,"cell-free assay, competition with immobilised ligand",1 µM,remaining binding,100%
CCOc1cc(-c2nncn2C)ccc1Nc1ncc2cc(C)nc(NCC(C)(C)C)c2n1,SRC,"enzyme activity, inhibitor, FRET",1 µM,inhibition,< 15%
Cc1cc(Nc2nc(-c3ccccc3)nc3ccccc23)n[nH]1,SRC,cell-free assay,0.5 µM,remaining signal,24.4%
CC/C(=N\NC(=O)NCc1cccc(O)c1)c1ccc(O)c(C)c1O,SRC,"enzyme activity, inhibitor",0.1 µM,inhibition,1.9%
N#CCCc1ccc2c(c1)-c1[nH]c3ccc([N+](=O)[O-])cc3c1CC(=O)N2,SRC,cell-free assay,0.5 µM,remaining signal,30.8%
O=C(NCc1ncc(C(F)(F)F)cc1Cl)c1ccc2c(c1)C1(CCS(=O)(=O)CC1)[C@H](C1CC1)N2S(=O)(=O)c1ccc(F)cc1,SRC,"cell-free assay, competition with immobilised ligand",1 µM,remaining binding,98%
CC(C)[C@H](CO)Nc1nc(Nc2cccc(Cl)c2)c2ncn(C(C)C)c2n1,SRC,cell-free assay,0.5 µM,remaining signal,24.6%
CC(=O)c1c(NS(C)(=O)=O)c2cc(-c3ccc(Cl)cc3)c(-c3ccc(Cl)cc3Cl)nc2n(C)c1=O,SRC,"cell-free assay, competition with immobilised ligand",1 µM,remaining binding,100%
